This is an account of results in ChEMBL document CHEMBL4229344 (Eur J Med Chem, 2018).

What is called Tmax is the time at which the peak concentration occurs.

Data set [1] is described as follows: Tmax in Sprague-Dawley rat at 10 mg/kg, po. The class given is ADME, organism-based. To be noted: in vivo. A digest of the protocol: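 Male Sprague-Dawley rats, 6–8 weeks old and fasted overnight, dosed IV at 1 mg/kg or PO at 10 mg/kg. Formulation was 5% DMSO/40% PEG400/55% saline (1 mg/mL). Jugular blood collected on heparin from 1 min to 8 h (IV) or 5 min to 24 h (PO). Plasma separated by centrifugation at 2–8 °C and stored at −80 °C.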

The target of data set [2] is Serine/threonine-protein kinase TAO1 (Homo sapiens) (UniProt Q7L7X3). Put plainly: Binding affinity to wild-type human partial length TAOK1 (M1 to A320 residues) expressed in mammalian expression system assessed as residual binding level at 1 uM by Kinomescan method relative to control.
The target of data set [3] is Receptor-interacting serine/threonine-protein kinase 4 (Homo sapiens) (UniProt P57078). In words: Binding affinity to wild-type human partial length RIPK4 (M1 to V303 residues) expressed in mammalian expression system assessed as residual binding level at 1 uM by Kinomescan method relative to control.
Data set [4] concerns Phosphatidylinositol 4,5-bisphosphate 3-kinase catalytic subunit alpha isoform (Homo sapiens), P42336 [M1043I]. In words: Binding affinity to human partial length PIK3CA M1043I mutant (R108 to N1068 residues) expressed in mammalian expression system assessed as residual binding level at 1 uM by Kinomescan method relative to control. In a few lines:
(§1)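 Kinome-wide single-concentration binding screen (KINOMEscan) at 1 μM against a panel of 468 purified kinases and mutants. Read-out is relative binding of each kinase compared with control. Selectivity across the panel was summarised as an S(10) score.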

Data set [5] addresses Vascular endothelial growth factor receptor 3 (Homo sapiens) (UniProt P35916). Put plainly: Binding affinity to wild-type human partial length FLT4 (E821 to E1196 residues) expressed in bacterial expression system assessed as residual binding level at 1 uM by Kinomescan method relative to control.
The target in data set [6] is Aurora kinase B (Homo sapiens) (UniProt Q96GD4). In words: Binding affinity to wild-type human partial length AURKB (D25 to A303 residues) expressed in mammalian expression system assessed as residual binding level at 1 uM by Kinomescan method relative to control. In a few lines: (§2)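 Single-concentration KINOMEscan (DiscoverX) binding screen at 1 μM against a panel of 468 purified kinases and mutants. The read-out is binding relative to control.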

In data set [7] the target is Serine/threonine-protein kinase SBK1 (Homo sapiens) (UniProt Q52WX2). Put plainly: Binding affinity to wild-type human partial length SBK1 (P23 to P348 residues) expressed in mammalian expression system assessed as residual binding level at 1 uM by Kinomescan method relative to control.
Data set [8] deals with Beta-adrenergic receptor kinase 1 (Homo sapiens) (UniProt P25098). Put plainly: Binding affinity to wild-type human full length GRK2 (M1 to L689 residues) expressed in mammalian expression system assessed as residual binding level at 1 uM by Kinomescan method relative to control. A digest of the protocol: (§3)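 Single-concentration (1 μM) competition-binding screen run by KINOMEscan against a panel of 468 purified kinases and mutants. The read-out is the relative binding activity of the test compound to each kinase.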

Data set [9] relates to Epidermal growth factor receptor (Homo sapiens), P00533 [L858R,T790M]. In words: Binding affinity to human partial length EGFR L858R/T790M double mutant (R669 to V1011 residues) expressed in mammalian expression system assessed as residual binding level at 1 uM by Kinomescan method relative to control. In a few lines: as §1
Data set [10] concerns the target Rhodopsin kinase GRK1 (Homo sapiens) (UniProt Q15835). Put plainly: Binding affinity to wild-type human full length GRK1 (M1 to S563 residues) expressed in mammalian expression system assessed as residual binding level at 1 uM by Kinomescan method relative to control. In a few lines:
as §3

The nature of data set [11]: Apparent clearance in Sprague-Dawley rat at 1 mg/kg, iv. Particulars: in vivo, read-out: CL(app) (converted). The class given is ADME, organism-based.
Data set [12] deals with Vascular endothelial growth factor receptor 2 (Homo sapiens) (UniProt P35968). Put plainly: Binding affinity to wild-type human partial length VEGFR2 (R787 to P1253 residues) expressed in mammalian expression system assessed as residual binding level at 1 uM by Kinomescan method relative to control. In a few lines: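 KINOMEscan competition binding against a panel of 468 purified kinases/mutants, compound tested at 1 μM; readout is relative binding activity versus control.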

In data set [13] the target is Phosphatidylinositol 3-kinase catalytic subunit type 3 (Homo sapiens) (UniProt Q8NEB9). In words: Binding affinity to wild-type human partial length VPS34 (S282 to H879 residues) expressed in mammalian expression system assessed as residual binding level at 1 uM by Kinomescan method relative to control.
Data set [14] deals with Tyrosine-protein kinase receptor Tie-1 (Homo sapiens) (UniProt P35590). Put plainly: Binding affinity to wild-type human partial length TIE1 (T819 to A1138 residues) expressed in bacterial expression system assessed as residual binding level at 1 uM by Kinomescan method relative to control.
The target of data set [15] is Cyclin-dependent kinase-like 5 (Homo sapiens) (UniProt O76039). Put plainly: Binding affinity to wild-type human partial length CDKL5 (M1 to S337 residues) expressed in mammalian expression system assessed as residual binding level at 1 uM by Kinomescan method relative to control.
The target of data set [16] is Death-associated protein kinase 3 (Homo sapiens) (UniProt O43293). In words: Binding affinity to wild-type human partial length DAPK3 (M1 to A277 residues) expressed in bacterial expression system assessed as residual binding level at 1 uM by Kinomescan method relative to control.
The target in data set [17] is Testis-specific serine/threonine-protein kinase 1 (Homo sapiens) (UniProt Q9BXA7). Put plainly: Binding affinity to wild-type human full length TSSK1B (M1 to Q367 residues) expressed in bacterial expression system assessed as residual binding level at 1 uM by Kinomescan method relative to control. In a few lines:
as §2

Data set [18] has as its target Platelet-derived growth factor receptor alpha (Homo sapiens, UniProt P16234). In words: Inhibition of PDGF-induced PDGFRalpha autophosphorylation at Y754 residue in human NCI-H1703 cells after 2 hrs in presence of PDGF-AA by Western blot analysis. It counts as cell-based. In general terms: A western blot detects proteins with antibodies after separation by electrophoresis.

Data set [19] addresses Cyclin-dependent kinase 11A (Homo sapiens) (UniProt Q9UQ88). In words: Binding affinity to wild-type human partial length CDC2L2 (D391 to K730 residues) expressed in bacterial expression system assessed as residual binding level at 1 uM by Kinomescan method relative to control.
In data set [20] the target is Peripheral plasma membrane protein CASK (Homo sapiens) (UniProt O14936). In words: Binding affinity to wild-type human partial length CASK (M1 to H315 residues) expressed in mammalian expression system assessed as residual binding level at 1 uM by Kinomescan method relative to control. In a few lines: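 Kinome-wide competition binding screen against a panel of 468 purified kinases/mutants, with the test compound at a single concentration of 1 μM. Read-out is the relative binding activity of each kinase in the presence of compound.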

The target of data set [21] is Tyrosine-protein kinase JAK1 (Homo sapiens) (UniProt P23458). In words: Binding affinity to wild-type human partial length JAK1 JH1 catalytic domain (V856 to K1154 residues) expressed in bacterial expression system assessed as residual binding level at 1 uM by Kinomescan method relative to control.

Chain of Rhodopsin kinase GRK1 (Homo sapiens) (Q15835 whole entry, the tested form may be a part): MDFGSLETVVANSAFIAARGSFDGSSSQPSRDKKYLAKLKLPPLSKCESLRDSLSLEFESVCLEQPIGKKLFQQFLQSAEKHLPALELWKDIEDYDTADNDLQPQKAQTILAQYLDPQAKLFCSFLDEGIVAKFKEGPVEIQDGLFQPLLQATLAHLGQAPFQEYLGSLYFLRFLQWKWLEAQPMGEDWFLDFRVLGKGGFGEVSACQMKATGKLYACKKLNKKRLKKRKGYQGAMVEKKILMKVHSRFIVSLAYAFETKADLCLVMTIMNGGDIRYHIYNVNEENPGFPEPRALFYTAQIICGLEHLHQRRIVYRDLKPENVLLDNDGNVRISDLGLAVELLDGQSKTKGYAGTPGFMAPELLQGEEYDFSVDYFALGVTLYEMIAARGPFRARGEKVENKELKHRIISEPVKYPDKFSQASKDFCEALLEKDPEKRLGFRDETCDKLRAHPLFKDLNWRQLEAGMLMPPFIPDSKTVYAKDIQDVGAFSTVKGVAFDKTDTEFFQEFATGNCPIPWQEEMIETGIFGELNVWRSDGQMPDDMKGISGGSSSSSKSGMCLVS
Chain of Receptor-interacting serine/threonine-protein kinase 4 (Homo sapiens) (P57078 whole entry, the tested form may be a part, canonical isoform): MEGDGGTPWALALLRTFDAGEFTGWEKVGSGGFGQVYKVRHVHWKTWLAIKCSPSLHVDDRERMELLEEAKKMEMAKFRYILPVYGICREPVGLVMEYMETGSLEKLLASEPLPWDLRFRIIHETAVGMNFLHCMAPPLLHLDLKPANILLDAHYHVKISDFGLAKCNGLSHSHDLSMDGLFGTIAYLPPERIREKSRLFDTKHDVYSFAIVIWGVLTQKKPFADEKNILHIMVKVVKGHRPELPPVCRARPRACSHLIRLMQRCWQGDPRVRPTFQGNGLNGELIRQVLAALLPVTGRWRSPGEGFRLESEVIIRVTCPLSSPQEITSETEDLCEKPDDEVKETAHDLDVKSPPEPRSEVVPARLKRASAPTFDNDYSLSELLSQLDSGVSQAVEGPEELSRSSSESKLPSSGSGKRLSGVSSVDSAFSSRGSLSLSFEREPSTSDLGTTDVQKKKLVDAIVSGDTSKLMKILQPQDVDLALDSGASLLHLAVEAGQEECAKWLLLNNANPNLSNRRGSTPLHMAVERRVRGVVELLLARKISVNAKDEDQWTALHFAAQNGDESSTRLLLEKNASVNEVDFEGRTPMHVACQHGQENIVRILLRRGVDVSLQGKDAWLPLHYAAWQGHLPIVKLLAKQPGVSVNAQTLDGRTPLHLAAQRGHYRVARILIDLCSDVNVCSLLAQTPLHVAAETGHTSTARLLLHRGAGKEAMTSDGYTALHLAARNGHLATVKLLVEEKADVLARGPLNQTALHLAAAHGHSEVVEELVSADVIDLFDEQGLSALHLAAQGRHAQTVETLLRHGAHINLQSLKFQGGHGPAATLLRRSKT
Chain of Vascular endothelial growth factor receptor 2 (Homo sapiens) (P35968 whole entry, the tested form may be a part): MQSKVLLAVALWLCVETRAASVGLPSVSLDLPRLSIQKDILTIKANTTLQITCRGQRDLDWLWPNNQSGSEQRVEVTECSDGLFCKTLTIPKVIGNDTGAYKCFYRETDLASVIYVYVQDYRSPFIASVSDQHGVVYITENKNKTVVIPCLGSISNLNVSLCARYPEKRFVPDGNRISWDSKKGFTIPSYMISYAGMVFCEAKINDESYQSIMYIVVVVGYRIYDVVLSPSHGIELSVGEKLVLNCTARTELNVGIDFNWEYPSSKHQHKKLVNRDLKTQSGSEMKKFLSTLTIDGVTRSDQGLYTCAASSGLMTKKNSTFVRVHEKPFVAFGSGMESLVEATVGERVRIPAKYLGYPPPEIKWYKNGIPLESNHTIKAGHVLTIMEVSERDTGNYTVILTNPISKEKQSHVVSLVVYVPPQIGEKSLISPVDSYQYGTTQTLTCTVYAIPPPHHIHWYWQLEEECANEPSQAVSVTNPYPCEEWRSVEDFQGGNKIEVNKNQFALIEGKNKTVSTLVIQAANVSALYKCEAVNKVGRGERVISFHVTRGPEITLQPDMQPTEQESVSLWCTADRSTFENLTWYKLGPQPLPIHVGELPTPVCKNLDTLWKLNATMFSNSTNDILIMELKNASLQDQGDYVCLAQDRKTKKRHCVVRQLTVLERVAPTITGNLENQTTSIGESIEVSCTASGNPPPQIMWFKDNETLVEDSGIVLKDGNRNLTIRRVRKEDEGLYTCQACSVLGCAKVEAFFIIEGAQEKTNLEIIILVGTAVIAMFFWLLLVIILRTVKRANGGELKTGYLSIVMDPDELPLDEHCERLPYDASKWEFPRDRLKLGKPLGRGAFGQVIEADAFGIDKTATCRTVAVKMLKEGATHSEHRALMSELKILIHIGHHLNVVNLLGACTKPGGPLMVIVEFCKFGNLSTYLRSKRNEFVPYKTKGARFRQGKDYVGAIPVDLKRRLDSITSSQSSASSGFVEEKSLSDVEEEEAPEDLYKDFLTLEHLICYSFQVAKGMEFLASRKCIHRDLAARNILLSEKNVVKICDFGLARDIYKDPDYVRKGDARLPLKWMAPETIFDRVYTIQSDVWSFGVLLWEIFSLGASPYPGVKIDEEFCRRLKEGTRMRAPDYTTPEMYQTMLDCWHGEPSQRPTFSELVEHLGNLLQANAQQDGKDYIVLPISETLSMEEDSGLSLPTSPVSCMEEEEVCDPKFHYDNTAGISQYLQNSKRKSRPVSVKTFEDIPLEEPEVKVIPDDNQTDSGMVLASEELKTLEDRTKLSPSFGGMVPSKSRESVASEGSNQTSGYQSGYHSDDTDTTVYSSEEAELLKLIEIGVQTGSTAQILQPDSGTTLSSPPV
Chain of Serine/threonine-protein kinase SBK1 (Homo sapiens) (Q52WX2 whole entry, the tested form may be a part): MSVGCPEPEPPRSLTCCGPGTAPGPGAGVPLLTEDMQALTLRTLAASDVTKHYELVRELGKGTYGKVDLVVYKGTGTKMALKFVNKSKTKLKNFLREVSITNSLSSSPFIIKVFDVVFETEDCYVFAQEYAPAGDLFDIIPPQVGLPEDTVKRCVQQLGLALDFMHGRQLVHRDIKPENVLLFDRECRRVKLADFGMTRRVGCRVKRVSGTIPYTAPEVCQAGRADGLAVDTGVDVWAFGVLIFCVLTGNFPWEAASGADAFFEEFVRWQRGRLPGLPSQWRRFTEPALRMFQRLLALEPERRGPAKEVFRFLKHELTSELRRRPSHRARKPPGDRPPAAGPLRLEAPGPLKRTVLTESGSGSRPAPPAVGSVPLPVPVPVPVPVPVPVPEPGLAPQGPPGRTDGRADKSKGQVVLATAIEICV
Chain of Testis-specific serine/threonine-protein kinase 1 (Homo sapiens) (Q9BXA7 whole entry, the tested form may be a part): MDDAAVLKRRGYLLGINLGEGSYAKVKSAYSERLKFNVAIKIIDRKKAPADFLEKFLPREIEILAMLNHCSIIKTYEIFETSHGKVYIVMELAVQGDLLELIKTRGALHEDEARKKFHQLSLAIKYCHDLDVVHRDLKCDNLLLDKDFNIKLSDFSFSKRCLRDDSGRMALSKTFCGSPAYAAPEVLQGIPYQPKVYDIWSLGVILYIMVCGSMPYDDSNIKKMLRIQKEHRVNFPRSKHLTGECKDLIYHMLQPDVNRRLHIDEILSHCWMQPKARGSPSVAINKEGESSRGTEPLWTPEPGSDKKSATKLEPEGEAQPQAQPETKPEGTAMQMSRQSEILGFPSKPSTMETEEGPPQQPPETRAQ
Chain of Peripheral plasma membrane protein CASK (Homo sapiens) (O14936 whole entry, the tested form may be a part): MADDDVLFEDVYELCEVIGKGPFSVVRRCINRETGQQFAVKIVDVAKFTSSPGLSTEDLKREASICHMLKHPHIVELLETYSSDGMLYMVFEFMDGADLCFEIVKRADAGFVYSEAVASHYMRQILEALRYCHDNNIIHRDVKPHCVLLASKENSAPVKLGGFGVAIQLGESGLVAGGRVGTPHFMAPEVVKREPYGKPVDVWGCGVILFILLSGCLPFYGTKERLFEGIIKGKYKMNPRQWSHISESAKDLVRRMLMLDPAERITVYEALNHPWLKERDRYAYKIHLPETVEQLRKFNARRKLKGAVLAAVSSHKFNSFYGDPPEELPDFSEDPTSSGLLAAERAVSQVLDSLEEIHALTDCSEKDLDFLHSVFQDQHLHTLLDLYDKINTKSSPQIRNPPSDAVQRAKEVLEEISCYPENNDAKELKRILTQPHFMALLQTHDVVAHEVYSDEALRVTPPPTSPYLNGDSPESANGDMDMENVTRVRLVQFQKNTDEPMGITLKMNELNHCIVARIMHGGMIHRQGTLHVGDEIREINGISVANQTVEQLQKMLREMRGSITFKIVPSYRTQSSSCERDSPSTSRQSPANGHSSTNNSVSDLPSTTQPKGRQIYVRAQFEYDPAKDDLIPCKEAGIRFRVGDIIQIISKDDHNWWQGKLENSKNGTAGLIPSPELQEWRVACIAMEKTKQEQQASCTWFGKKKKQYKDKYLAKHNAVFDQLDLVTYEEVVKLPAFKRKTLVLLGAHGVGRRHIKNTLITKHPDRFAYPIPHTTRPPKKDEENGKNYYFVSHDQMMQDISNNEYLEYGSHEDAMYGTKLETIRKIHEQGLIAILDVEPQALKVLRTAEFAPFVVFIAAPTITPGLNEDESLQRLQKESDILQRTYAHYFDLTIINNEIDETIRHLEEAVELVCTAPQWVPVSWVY
Chain of Aurora kinase B (Homo sapiens) (Q96GD4 whole entry, the tested form may be a part): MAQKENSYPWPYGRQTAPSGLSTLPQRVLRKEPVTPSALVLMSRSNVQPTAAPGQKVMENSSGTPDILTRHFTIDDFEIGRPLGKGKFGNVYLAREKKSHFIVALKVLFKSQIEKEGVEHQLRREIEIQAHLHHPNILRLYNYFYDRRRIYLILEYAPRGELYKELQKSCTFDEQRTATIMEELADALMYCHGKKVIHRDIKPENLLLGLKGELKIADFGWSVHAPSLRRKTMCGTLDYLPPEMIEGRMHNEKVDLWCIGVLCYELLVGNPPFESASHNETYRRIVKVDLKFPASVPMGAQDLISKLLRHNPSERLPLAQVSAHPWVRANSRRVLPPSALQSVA

For the molecule `Cc1ccc(NC(=O)c2ccc(CN(CCN(C)C)C(=O)c3cccnc3)cc2)cc1Nc1nccc(-c2cccnc2)n1`, the Tmax in [1] was found to be 1.5 h. Further, the Activity amounted to 100% in [2]; 97% in [3]; 100% in data set [4]; 100% in [5]; 93% in data set [6]; 100% in [7]. Besides, the Activity in data set [8] worked out at 100%; in [9] it was 94%; in [10] it was 96%; in [12] it was 92%; in data set [13], 100%; in [14] it was 93%. The Activity amounted to 100% in data set [15]; 93% in [16]; 99% in data set [17]; 96% in [19]; 87% in [20]; 100% in [21]. In [11], the clearance is 32.7 mL/min/kg. Moreover, in data set [18], the inhibition result was “Dose-dependent effect”.
